WT yeast gro inh: growth inhibition of WT yeast, mitochondrial fusion screen | inhibition, % at 10 µM | mitochondrial fusion phenotypic screen, WT strain | 190,000 tested, 2.1% active; in the data active = inhibition above about 58%; tested in S. cerevisiae
SKKanGAS inh: SKKanGAS growth inhibition. S. pyogenes SKKanGAS, kanamycin growth, BacTiter-Glo, 6 h. inhibition, % at 7.5 µM. AID 1662. 300,000 tested, 1.3% active;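 active = mean replicate score, as percent of positive control median, at least 50; inconclusive = mean below 50 but one replicate at or above 50; inactive = mean and every replicate below 50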;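 note: strain carries kanamycin resistance gene driven by streptokinase promoter and grows in 40 µg/ml kanamycin; loss of luminescence reflects streptokinase promoter inhibition or plain growth inhibition; 0% = median of DMSO wells and 100% = positive control at its reference dose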
Autophagy mod: modulators of autophagy | MEF GFP-LC3 puncta imaging; test concentration mostly 10 µM | calls only at 10 µM (by protocol) | 190,000 tested, 0.98% active | AID 463193;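 active = percentage of spot-positive cells more than 3 SD above its plate mean, without a fluorescence outlier flag or 80% toxicity; inconclusive = no clear call, values can overlap the other calls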;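 note: spot-positive cell cutoff set from DMSO-treated cells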
Insulin prom up: MIN6 insulin promoter up-regulation; MIN6 insulin promoter-GFP reporter, high-content imaging; hits give high values; z-score at 5 µM; 190,000 tested, 0.3% active;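 active = z-score above 3 at 5 µM with at least 500 cells counted in the well; inconclusive = wells under 500 cells, flagged as cytotoxic or low count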
Cl transport mod: modulates chloride dependent transport by human KCC2; AID 1456; 190,000 tested, 2.2% active; KCC2 cells, thallium flux FluoZin-2 fluorescence; B-score of Tl+ flux slope (higher = more flux/activation; lower = inhibition) at 10 µM;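 active = thallium flux slope and its plate-corrected score both differing from the plate sample mean at a set confidence after two filtering rounds, in either direction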;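 note: slope of fluorescence scaled to starting intensity during 10 to 20 s after thallium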
Rad51 HR inh: blocks human Rad51 in homologous recombination; hRad51 DNA strand exchange, fluorescence dequenching; inhibition, % at 10 µM; 200,000 tested, 0.085% active; AID 1385;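 active = inhibition above 40% at the single screening dose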;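 note: 0% = DMSO control wells and 100% = blanks with heterologous ssDNA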
Target sequence (Q06609 whole entry, looked up): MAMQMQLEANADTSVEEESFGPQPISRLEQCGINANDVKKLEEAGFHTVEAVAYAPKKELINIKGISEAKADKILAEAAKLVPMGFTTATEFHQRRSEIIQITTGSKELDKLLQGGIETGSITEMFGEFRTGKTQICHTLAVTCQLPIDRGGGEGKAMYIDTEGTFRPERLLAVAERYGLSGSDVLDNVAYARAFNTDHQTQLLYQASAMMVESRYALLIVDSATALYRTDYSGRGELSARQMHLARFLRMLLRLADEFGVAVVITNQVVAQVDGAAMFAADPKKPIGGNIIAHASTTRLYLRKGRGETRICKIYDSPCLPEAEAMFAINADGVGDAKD
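Material: hRad51 filaments on single-stranded DNA; Reagent: Donor/quencher-labelled 47-bp dsDNA substrate; Compound: 10 µM final, single point; Schedule: 37 °C 15-min filament assembly, 30-min compound preincubation, 15-min exchange; Technique: FRET fluorescence, excitation 485 nm, emission 520 nm; Benchmarks: control wells and blank wells on each plate.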
KCC2 secondary: KCC2 (human) modulation, secondary assay | shares compounds with Cl transport mod | HEK293-KCC2, thallium flux, FluoZin2 fluorescence; hits give high values | normalised thallium flux (F/F0 slope) at 10 µM | 3,700 tested, 15% active | AID 1713;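 active = thallium flux slope above the same plate's solvent-only control mean plus 3 SD; inconclusive = the two replicate wells disagree; inactive = no significant difference from solvent-only control wells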
KCC2 bumet counter: thallium flux persisting under bumetanide in KCC2 cells, counter-screen secondary assay; shares compounds with Cl transport mod; 3,700 tested, 49% active; normalized thallium flux at 10 µM; AID 1714; HEK293-KCC2 + bumetanide/ouabain, thallium flux FluoZin2; hits give high values;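 active = thallium entry rate above the same plate's blocked-transporter control wells by more than 3 SD; inconclusive = the two repeat wells disagree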;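 note: raw slope of fluorescence over initial fluorescence between 10 and 20 s after thallium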
KCC2 sec2: confirmation of human KCC2 transport modulators | shares compounds with Cl transport mod | 3,700 tested, 23% active | normalized thallium flux at 10 µM | AID 1715 | HEK293-KCC2, thallium flux FluoZin2 fluorescence; actives lie on both sides; F/F0 rise rate, 10–20 s post-thallium;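 active = thallium flux slope more than 3 SD above or below the plate's solvent-only control mean, mostly below; inconclusive = the two repeat wells disagreed; inactive = no significant shift from solvent-only controls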;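 note: raw slope with 0.1% DMSO as baseline and bumetanide as block control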
HEK counter1: parental HEK flux effect, counter-screen; shares compounds with Cl transport mod; HEK293 parental cells, thallium flux FluoZin2, ouabain; baseline-ratio fluorescence slope, 10–20 s after thallium; thallium flux rate (normalised fluorescence) at 10 µM; 3,700 tested, 46% active;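 active = thallium flux rate significantly above the same plate's solvent-only control wells, beyond their mean plus 3 SD; inconclusive = the two replicate wells gave conflicting results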
KCC2 ouabain: confirmation of human KCC2 modulators with ouabain; shares compounds with Cl transport mod; HEK293-KCC2, thallium flux FluoZin2 fluorescence; bidirectional: low = inhibitor, high = activator; raw Tl+ flux slope (below DMSO = inhibition, above = activation) at 10 µM; 3,700 tested, 48% active;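 active = thallium flux slope beyond 3 SD from same-plate DMSO control mean in most replicates, usually higher, sometimes lower; inconclusive = repeat tests gave conflicting results; inactive = no significant difference from controls in most replicates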;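 note: slope of initial-normalized fluorescence between seconds 10 and 20 after thallium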
HEK293 Tl flux2: counter-screen for KCC2 modulators: effect in parental HEK293 cells; thallium flux slope at 10 µM; 3,700 tested, 33% active; shares compounds with Cl transport mod; thallium flux FluoZin-2 fluorescence slope;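 active = thallium flux slope above the same plate's solvent-control mean plus 3 SD in both duplicate wells; inconclusive = duplicate wells that disagreed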;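 note: run without ouabain in cells lacking the KCC2 cotransporter; slope of fluorescence scaled to its starting value between 10 and 20 s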
An asterisk follows results filed as active; i = inactive; ? = inconclusive; · = no result given. An excerpt weighted towards active compounds, which were near 4.2% of everything screened.

SMILES | WT yeast gro inh | SKKanGAS inh | Autophagy mod | Insulin prom up | Cl transport mod | Rad51 HR inh | KCC2 secondary | KCC2 bumet counter | KCC2 sec2 | HEK counter1 | KCC2 ouabain | HEK293 Tl flux2
COc1ccc(/C=N/NC(=O)CCn2cnc3ccccc32)cc1 | · | -4 | · | 0.52 | -0.32 | -1 | · | · | · | · | · | ·
O=C(CSc1nc(-c2ccccc2)nc2ccc(F)cc12)Nc1cccc(C(=O)O)c1 | · | 45 | · | -0.54 | 59* | 13 | 0.0067 | 0.038* | ? | 0.048* | 0.044* | 0.029*
CN1C(C(=O)NCc2cccc(Br)c2)CC2Cn3c(nc4cc(Cl)c(Cl)cc43)C21 (centres undefined) | · | 23 | · | 0.67 | -3.4* | -8 | 0.0085 | 0.0061 | 0.033 | 0.0074 | 0.018 | 0.01
O=C(C1CC(c2ccccc2O)=NO1)N1CCc2ccccc2C1 (centres undefined) | 25 | 4 | i | · | -3.2* | -6 | 0.0068 | 0.0053 | ? | 0.008 | 0.018 | 0.011
O=C1/C(=C/c2ccc(O)cc2)SC(=S)N1Cc1cccnc1 | 3 | -7 | i | 0.5 | 0.9 | -30 | · | · | · | · | · | ·
CN1CCN(C(=S)NC(=O)c2ccc(C(C)(C)C)cc2)CC1 | -10 | -2 | i | 0.05 | 11* | · | 0.0056 | 0.018* | 0.03 | 0.016* | ? | 0.015*
COc1ccccc1NC(=O)c1ccccc1-c1nc(-c2ccccc2OC)no1 | -7 | -2 | i | 0.45 | 4* | 4 | 0.0081 | 0.0052 | 0.032 | 0.0035 | 0.019 | 0.011
COc1ccccc1N1CCN(C(=O)c2ccc3c(c2)NC(=O)C(CSCc2ccccc2C)N3)CC1 (centres undefined) | · | 13 | · | · | · | · | · | · | · | · | · | ·
Cc1cccc(NC(=O)CSCC(=O)Nc2sccc2C#N)c1 | · | -5 | · | · | · | · | · | · | · | · | · | ·
Cc1onc(-c2ccccc2)c1C(O)c1ccc(F)cc1 (centres undefined) | · | 0 | · | · | · | · | · | · | · | · | · | ·
COC(=O)c1ccc2c(=O)n(CCCCCC(=O)NCCNC(C)=O)c(=O)[nH]c2c1 | 1 | -3 | i | -0.11 | 5.4* | · | 0.0084 | 0.0069 | 0.034 | 0.0079 | 0.022 | 0.011
CC(C)CCNC(=O)[C@H](CSCc1ccccc1)N1Cc2ccccc2C1=O | 35 | 5 | i | -0.8 | -4.2* | -10 | 0.0058* | 0.0045 | ? | ? | 0.014* | 0.0093
COc1ccccc1NC(=O)N1CCC(NC(=O)C2CCCCC2)CC1 | · | 3 | · | · | · | · | · | · | · | · | · | ·
S=c1[nH]c(-c2ccccc2)cn1/N=C/c1ccc(Br)cc1 | 43 | 1 | i | 0.1 | 54* | -8 | 0.011* | 0.04* | 0.032 | 0.017* | 0.048* | 0.011*
Cc1c(C(=O)N/N=C/c2cccnc2)nnn1-c1nonc1N | · | -5 | · | · | · | · | · | · | · | · | · | ·
CC(C)Cn1c(=S)[nH]c2ccccc2c1=O | 5 | -1 | i | 1.6 | 64* | 14 | 0.0099* | 0.12* | 0.086* | 0.086* | 0.092* | 0.085*
CCCCN(C(=O)c1cc(CC)c(C)s1)c1c(N)n(CCC)c(=O)[nH]c1=O | · | -5 | · | · | · | · | · | · | · | · | · | ·
O=C(NC(=S)NCc1ccco1)c1ccccc1 | 16 | -4 | i | -0.56 | 19* | -94 | ? | 0.036* | 0.035 | 0.015* | 0.028 | 0.013*
N#Cc1c(NC(=O)c2ccccc2)sc2c1CCC2 | 9 | -5 | i | 0.31 | · | 1 | 0.0066 | 0.0041 | 0.028 | 0.0075 | 0.018 | 0.01
CS(=O)(=O)N1CCc2cc(C(=O)N3CCCCC3)ccc21 | -11 | -2 | i | · | 0.31 | -3 | · | · | · | · | · | ·
Cc1ccc(-c2csc(N/N=C/c3ccco3)n2)cc1 | 44 | -1 | i | -0.74 | -4.2 | -11 | · | · | · | · | · | ·
Cc1ccc(C(=O)Nc2cccc(NC(=O)CN3CCCCC3)c2)cc1 | · | 1 | · | · | · | · | · | · | · | · | · | ·
c1ccc2c(CCNc3ncnc4nc[nH]c34)cccc2c1 | -17 | -6 | i | · | -3.2* | -3 | 0.0085 | 0.0041 | 0.035 | 0.0076 | 0.017* | 0.011
Cc1cc2ccccn2c1C(=O)c1nc(N2CCOCC2)ncc1Cl | 5 | -1 | i | -0.41 | -3.8* | -3 | 0.0073 | ? | 0.026* | 0.0074 | 0.017* | 0.0098
N#CC(C#N)=NNc1ccc(S(=O)(=O)N2CCCCC2)cc1 | 5 | 10 | i | 0.49 | -1.2 | -6 | · | · | · | · | · | ·
SMILES | WT yeast gro inh | SKKanGAS inh | Autophagy mod | Insulin prom up | Cl transport mod | Rad51 HR inh | KCC2 secondary | KCC2 bumet counter | KCC2 sec2 | HEK counter1 | KCC2 ouabain | HEK293 Tl flux2
Cc1cc(/C=N/NC(N)=S)c(C)n1-c1ccc(Cl)c(Cl)c1 | 63 | -16 | i | -0.1 | -1 | 4 | · | · | · | · | · | ·
Cc1ccc(NC(=O)COC(=O)/C=C/c2ccccc2)cc1S(=O)(=O)N1CCOCC1 | -17 | -6 | i | 0.45 | -4.1* | 15 | ? | 0.0044 | 0.021* | ? | 0.012* | 0.0091
CN(C)S(=O)(=O)c1cccc(NC(=S)NN=C(Cc2ccccc2)Cc2ccccc2)c1 | 2 | 8 | i | -0.12 | 5.9* | 4 | 0.0069 | 0.0099* | 0.034 | 0.014* | 0.023 | 0.016*
Cc1nnc(SCC(=O)NNC(=O)c2ccco2)n1-c1cccc(Cl)c1 | 15 | -3 | i | 2.3 | -3.6* | 2 | 0.0094 | ? | 0.03 | 0.008 | 0.065 | ?
Cc1sc2ncnc(OCC(=O)NC3CCS(=O)(=O)C3)c2c1C (centres undefined) | · | -3 | · | -0.83 | 0.18 | -7 | · | · | · | · | · | ·
CCc1c(C)[nH]c2ccccc2c1=O | -6 | · | i | -0.28 | 7.6* | -5 | 0.0069 | ? | 0.027 | 0.0077 | 0.019 | 0.01
Cc1ccc(/C=N/n2c(-c3cccc(Cl)c3)n[nH]c2=S)o1 | · | 2 | · | -0.72 | 45* | 3 | 0.0066 | 0.046* | 0.032 | 0.029* | 0.04* | 0.02*
COc1ccc([N+](=O)[O-])cc1NC(=O)c1cn(-c2ccc(C)c(C)c2)c(=O)c2ccccc12 | 1 | -1 | i | -0.04 | -0.073 | 1 | · | · | · | · | · | ·
O=c1cc(-c2ccccc2)nc2cc(-c3ccco3)[nH]n12 | · | 4 | · | 0.52 | 3.9* | · | ? | 0.014* | 0.032 | 0.011* | ? | 0.0098
CCOC(=O)N=Nc1c(O)n(CC(=O)OC)c2ccccc12 | 14 | -2 | i | 0.51 | 0.25 | · | · | · | · | · | · | ·
O=[N+]([O-])c1cc(CN2CCCC2)c2cccnc2c1O | -9 | · | i | 0.51 | -0.47 | -9 | · | · | · | · | · | ·

Screening results from PubChem BioAssay.
